# Shown are actives, neighbours in structure and some others; about 3.8% of the full set was active somewhere.
# hERG protect: hERG (human) protection from proarrhythmic block | activation (rescue from dofetilide block), less the hit threshold, % at 10 µM | 0.51% of 310,000 active | CHO-hERG, FluxOR thallium flux, dofetilide IC70 present | AID 1511 | Q12809;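 active = activation above the mean of controls blocked by dofetilide plus 5 SD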;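 also: thallium influx through hERG after potassium depolarization seen as dye fluorescence rise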
# KCNK3 inh: human KCNK3 channel inhibition, primary screen; 0.84% of 340,000 active; O14649; B-score at 10 µM; CHO-KCNK3 thallium flux, FluxOR fluorescence; active compounds read low;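 active = B-score under library mean minus 4 SD, starting fluorescence ratio at most library mean plus 5 SD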;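 also: more negative B-score means stronger inhibition of thallium flux through KCNK3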
# Target sequence (O14649 whole entry, looked up): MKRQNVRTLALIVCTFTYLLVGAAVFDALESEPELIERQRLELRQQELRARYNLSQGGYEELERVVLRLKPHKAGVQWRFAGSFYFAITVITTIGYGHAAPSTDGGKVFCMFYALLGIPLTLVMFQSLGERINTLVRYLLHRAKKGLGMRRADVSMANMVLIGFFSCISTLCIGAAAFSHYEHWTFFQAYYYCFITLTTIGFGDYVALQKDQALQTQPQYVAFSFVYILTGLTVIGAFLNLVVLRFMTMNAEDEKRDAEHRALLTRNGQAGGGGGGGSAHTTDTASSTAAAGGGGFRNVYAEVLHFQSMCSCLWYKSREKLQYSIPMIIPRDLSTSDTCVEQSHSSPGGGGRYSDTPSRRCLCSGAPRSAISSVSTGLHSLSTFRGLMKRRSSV
# KCNQ1 act: potentiates or activates the human KCNQ1 potassium channel | CHO-K1 KCNQ1, thallium flux FluxOR fluorescence; active compounds read high | B-score at 10 µM | 0.35% of 310,000 active;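 active = fluorescence ratio B-score, a plate-corrected score, at least three library SD, with initial intensity B-score within 5 SD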
#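 Medium – assay buffer, equal DMSO in all wells · Material – CHO-K1 cell line with stable KCNQ1 potassium channel expression · Signal – kinetic FluxOR thallium fluorescence, 10-s 1-Hz baseline, 110-s post-stimulus read · Compound – single concentration per compound, DMSO matched to controls · Schedule – 37 °C overnight plating, 90-min dark dye load, 20-min compound pretreatment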
# KCNK9 inh: human KCNK9 channel inhibition. Q9NPC2. HEK293 KCNK9, FluxOR thallium flux fluorescence; active compounds read low. B-score at 10 µM. 1.2% of 310,000 active. AID 488922;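 active = ratio B-score over 3 SD below the library mean, with starting fluorescence within 5 SD of its mean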;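 also: negative B-score means less thallium flux so channel inhibition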
# Kir21 block: blocks the mouse Kir2.1 inward-rectifier potassium channel; AID 1672; HEK293-Kir2.1, FluxOR thallium flux fluorescence; active compounds read low; B-score at 10 µM; 0.85% of 310,000 active; P35561;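 active = fluorescence ratio B-score at or below minus 3 SD of library scores, with starting-brightness B-score within 2 SD, cut at about -4.2 in these data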;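 also: channel flux triggered by added potassium and thallium sulfate stimulus; B-score of peak minus minimum fluorescence over baseline after thallium stimulus; more negative B-score means stronger Kir2.1 block with less thallium influx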
# KCNQ1 block: blocks the human KCNQ1 potassium channel | 1.3% of 310,000 active | AID 2642 | CHO-K1 KCNQ1, FluxOR thallium flux fluorescence; active compounds read high | P51787 | B-score at 10 µM;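 active = compounds whose thallium flux B-score, printed positive for inhibition, exceeds three library SD while starting fluorescence stays within three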;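 also: channel opened by potassium depolarization with thallium stimulus after 20 min compound exposure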
# Active calls of the source: *; i = inactive; . = no result shown.
SMILES,hERG protect,KCNK3 inh,KCNQ1 act,KCNK9 inh,Kir21 block,KCNQ1 block
CCCCn1c(O)c(/C=N/N2CCCCC2c2cccnc2)c(=O)[nH]c1=S (stereo not drawn),-3.3,i,i,i,-1.06,i
CCc1ccc(N2C(=O)NC(=O)C(CCc3ccncc3)(CCc3ccncc3)C2=O)cc1,-1.6,i,i,i,-1.35,i
CNCC(O)c1cc(OCc2ccccc2)c(OCc2ccccc2)cc1F (stereo not drawn),-15.8,i,i,i,-6.01*,i
Cc1ccc(OP(=O)(Nc2cccc(C)c2)Oc2ccc(C)cc2)cc1,-3.5,i,i,i,0.21,6*
COc1ccc(N2C(=O)NC(=O)C(CCc3ccncc3)(CCc3ccncc3)C2=O)cc1,4.6*,i,i,i,0.63,i
O=C(c1ccc(-c2ccccc2)cc1)C1CCCN(Cc2ccn[nH]2)C1 (stereo not drawn),-8.9,i,8*,i,-1.82,i
C=C1C(=O)O[C@@H]2C[C@@H](C)[C@@H]3C=CC(=O)[C@@]3(C)[C@@H](OC(=O)CC(=O)O[C@H]3[C@@H]4C(=C)C(=O)O[C@@H]4C[C@@H](C)[C@@H]4C=CC(=O)[C@]43C)[C@H]12,-16.6,i,i,i,-4.65*,i
COc1ccc(NP(=O)(Oc2cccc(C)c2)Oc2cccc(C)c2)cc1OC,-12.2,i,i,i,1.04,i
Cc1cccc(OP(=O)(Nc2ccc(F)cc2)Oc2cccc(C)c2)c1,-29.8,i,i,i,1.73,8*
CCCn1c(C)cc(C=O)c1C,5.6*,i,i,i,0.25,i
COc1ccc(CCNC2CCCCCC2)cc1,-9.2,i,i,i,-0.58,i
Cc1cc(N(CCCl)CCCl)ccc1C=NNC(=O)Cc1cc(=O)oc2cc(O)ccc12,.,i,.,.,.,.
CN(C)P(=O)(N(C)C)N1CC1,.,i,.,.,.,.
CNc1ccc2oc(C[C@H]3O[C@@]4(CC[C@H]3C)O[C@H]([C@H](C)C(=O)c3ccc[nH]3)[C@H](C)C[C@H]4C)nc2c1C(=O)O,-4.7,i,38*,i,0,i
Cc1cc(N2CCCC2)ccc1C=C(C#N)C#N,-26.9,i,i,-6.71*,0.38,12*
CC(C)(O)/C=C/C(=O)C(C)(O)C1C(O)CC2(C)C3CC=C4C(C=C(O)C(=O)C4(C)C)C3(C)C(=O)CC12C (stereo not drawn),.,i,.,.,.,.
O=[N+]([O-])c1ccc(N2CCOCC2)c2ccncc12,-5.4,i,i,i,-0.67,i
O=C(O)CCn1cc(C=C2C(=O)NC(=O)NC2=O)c(-c2cc3ccccc3oc2=O)n1,-0.3,i,i,i,1.47,i
C#CCN1C(=O)C2(C(C#N)=C(N)OC(C)=C2C(=O)OCc2ccccc2)c2ccccc21 (stereo not drawn),-15.7,i,i,i,-1.64,i
Cc1ccc(S(=O)(=O)NC(Cc2cnc[nH]2)C(=O)O)cc1 (stereo not drawn),10.4*,i,i,i,0.4,i
COC(=O)C1=C(c2ccc(C(C)=O)cc2)C[C@@H]2CC[C@H]1N2C(=O)N1CCCCC1,.,i,.,.,.,.
Oc1ccc(Cl)cc1,.,i,.,.,.,.
COc1cccc(-n2c(C)nc3ccccc3c2=O)c1,0.1,i,i,i,-1.15,i
C/C(=N\N1CCCCCC1)c1c(O)n(-c2ccc(C)cc2)c(=O)[nH]c1=O,-2.5,i,i,i,-0.53,i
COc1ccc(C(=O)O/N=C(/C(N)=O)P(=O)(OC(C)C)OC(C)C)cc1,2.6,i,i,i,-4.63*,i
SMILES,hERG protect,KCNK3 inh,KCNQ1 act,KCNK9 inh,Kir21 block,KCNQ1 block
CC1CCN(C(CC(=O)c2ccccc2)C(=O)c2ccccc2)CC1 (stereo not drawn),.,-9.1*,.,.,.,.
O=C(c1cccs1)c1cn(Cc2ccccc2Cl)c2ccccc12,-15.7,i,i,i,-0.29,i
CC(C)(C)c1ccc(CSc2cnn(C(C)(C)C)c(=O)c2Cl)cc1,-15.1,i,i,i,1.98,11*
COC(=O)C1=C(c2ccc(-c3ccccc3)c(F)c2)C[C@@H]2CC[C@H]1N2C(=O)NC1Cc2ccccc2C1,.,i,.,.,.,.
O=C(Nc1cccc(C(F)(F)F)c1)OC1CN2CCC1CC2 (stereo not drawn),-4.5,i,i,i,-1.58,i
CCOc1ccccc1OCC(=O)Nc1ccc(Cl)cc1C(=O)c1ccccc1,-5.7,i,i,i,-1.93,6*
Cc1ccc(C2=CCNCC2)cc1,-4.0,i,i,i,0.05,i
O=C1C(=O)N(c2ccccc2)P(=O)(N(CCCl)CCCl)N1c1ccccc1,.,i,.,.,.,.
COc1cccc(OP(=O)(Nc2ccccc2)Oc2cccc(OC)c2)c1,-4.6,-9.14*,i,i,-1.25,i
Oc1ccc(C(=C(Cl)Cl)c2ccc(O)cc2)cc1,-19.6,.,i,i,-5.59*,6*
CCCCCCC(C)(C)c1ccc([C@@H]2C[C@H](O)CC[C@H]2CCCO)c(O)c1,.,-10.8*,.,.,.,.
CCC(=Nc1ccc2c(c1)CCC2)c1c(O)n(-c2ccc(OC)cc2)c(=O)[nH]c1=O,-5.0,i,i,i,0.01,i
CCC1(C(=O)c2ccc(C)cc2)C2c3ccccc3OC(=O)C21C(=O)O (stereo not drawn),-6.7,i,i,i,0.4,i
COC1CCCCC1NCCc1ccccc1 (stereo not drawn),5.0*,i,i,i,-2.33,i
C1CCC2S[C@H]3CCCCC3NC2C1 (stereo partly drawn),5.3*,i,i,i,0.29,i
CCOc1cc(CNCCc2c[nH]c3ccccc23)cc(Cl)c1OC,-17.9,i,i,i,-5.6*,i
COC(=O)C1=C(c2cccc(C#N)c2)C[C@@H]2CC[C@H]1N2C(=O)N1CCC(C)CC1,.,i,.,.,.,.
Cc1cc(N2CCCCC2)ccc1C=C1C(=O)N(C)C(=S)N(C)C1=O,-9.5,i,i,i,-0.43,i
CCN(CC)c1ccc(CNCCc2ccccc2F)cc1,-6.2,i,i,i,-2.92,i
Fc1ccccc1CCNCc1cccc2ccccc12,-8.7,i,i,i,-11.8*,i
COc1ccc(C(=O)C2CCCN(C3CSCCSC3)C2)c(OC)c1 (stereo not drawn),-7.9,i,i,i,-2.13,i
COc1ccc(NP(=O)(Oc2ccc(Cl)cc2)Oc2ccc(Cl)cc2)cc1OC,-10.6,i,i,-7.05*,0.75,i
OC(c1cccc(Cl)c1)(c1cccc(Cl)c1)C1CN2CCC1CC2 (stereo not drawn),-25.2,i,i,i,-4.65*,i
CCOC(=O)c1c(NS(=O)(=O)c2ccccc2)n(CCCOC)c2nc3ccccc3nc12,8.4*,i,i,i,-0.69,i
O=C1NC(=S)NC(=O)C1Cc1ccccc1O,.,i,.,.,.,.
CCOC(=O)C1(c2ccccc2)CCN(CCC(=O)Nc2ccc(C(=O)OC)cc2)CC1,.,i,.,.,.,.

# Screens deposited in PubChem BioAssay by Johns Hopkins Ion Channel Center.
